HTRA1 inh: HTRA1 (human) protease inhibition | Q92743 | recombinant HTRA1, FP-rhodamine activity-based probe, fluorescence polarization | inhibition, % at 5.96 µM | 340,000 tested, 0.5% active; in the data active = inhibition above about 36%;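 also: 0% = enzyme with DMSO and 100% = wells lacking enzyme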
ABHD4 inh: ABHD4 (mouse) inhibition, primary FP screen | inhibition, % at 8.92 µM | 370,000 tested, 0.54% active | purified mABHD4, FP-Rh probe fluorescence polarization | AID 720543;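 active = inhibition exceeding the mean over every tested compound plus 3 SD, cut at about 30% in these data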;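 also: 0% = plate median of compound wells and 100% = S159A mutant with DMSO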
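Test system: mouse ABHD4 enzyme, wild type. Reagent: FP-Rh fluorescent activity-based probe, added after compound pre-incubation. Timing: pre-incubation 45 min, probe exposure 60 min, at 25 °C. Technique: FP readout, ex 525 nm / em 598 nm. Benchmarks: high control S159A mutant with DMSO, low control median of compound wells.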
rCAG binder: r(CAG) repeat RNA binding; TO-PRO-1 dye displacement fluorescence; inhibition, % at 3 µM; 370,000 tested, 1.3% active; AID 651821;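 active = inhibition above the plate cutoff, the mean of all test compounds on that plate plus 3 SD, cut at about 35% in these data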;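 also: 0% = DMSO alone and 100% = 100 µM mitoxantrone as full dye displacement; higher means more dye released from RNA so lower well fluorescence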
SIAE inh: human SIAE inhibition, primary screen; SIAE FP-Rh probe binding, fluorescence polarization; inhibition, % at 9.66 µM; 370,000 tested, 0.69% active;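 active = inhibition above a cutoff: mean of compounds within the control limits plus 3 SD of those, cut at about 17% in these data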;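 also: 0% = plate median of compound wells and 100% = probe without SIAE protein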
Target sequence (Q9HAT2 whole entry, looked up): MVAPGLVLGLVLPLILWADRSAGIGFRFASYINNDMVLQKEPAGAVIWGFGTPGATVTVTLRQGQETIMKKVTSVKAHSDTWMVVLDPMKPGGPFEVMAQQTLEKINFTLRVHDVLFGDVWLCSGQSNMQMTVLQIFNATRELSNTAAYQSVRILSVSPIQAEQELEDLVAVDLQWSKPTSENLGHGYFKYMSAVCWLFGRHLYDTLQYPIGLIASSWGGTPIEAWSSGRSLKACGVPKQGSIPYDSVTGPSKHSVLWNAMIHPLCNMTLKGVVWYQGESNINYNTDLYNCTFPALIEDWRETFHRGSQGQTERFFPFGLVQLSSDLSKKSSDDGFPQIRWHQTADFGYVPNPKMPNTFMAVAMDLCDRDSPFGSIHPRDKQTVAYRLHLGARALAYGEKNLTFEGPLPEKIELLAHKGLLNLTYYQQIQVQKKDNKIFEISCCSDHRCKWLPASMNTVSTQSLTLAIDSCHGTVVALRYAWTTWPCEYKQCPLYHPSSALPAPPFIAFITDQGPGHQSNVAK
PRMT1 inh: inhibitors of human PRMT1; inhibition, % at 2.79 µM; AID 652257; recombinant PRMT1, activity-based probe fluorescence polarization; Q99873; 370,000 tested, 1.3% active;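 active = inhibition above about 21% made by adding two undisclosed values, limit read from the data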
TCR CD3 inh: human TCR-CD3 binding inhibition; TAMRA-labeled TCR probe fluorescence, biochemical; inhibition, % at 9.4 µM; 360,000 tested, 0.37% active; in the data active = inhibition above about 19%;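 also: recombinant mutant TCR 2C K166C tagged with TAMRA read by polarization; 0% = receptor in buffer alone and 100% = receptor with positive control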
rCAG binder conf: r(CAG) RNA repeat binding, confirmation. AID 652065. 4,300 tested, 70% active. TO-PRO-1 dye displacement fluorescence. inhibition, % at 3 µM. shares compounds with rCAG binder;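 active = inhibition above a per-plate cutoff, the mean inhibition of sample wells plus 3 SD, cut at about 35% in these data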;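 also: loss of TO-PRO-1 fluorescence as compound displaces dye from 1x1 AA loop RNA; 0% = DMSO only wells and 100% = 100 µM mitoxantrone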
DNA CAG counter: disrupts DNA CAG TO-PRO-1 complex, flagging rCAG hits | AID 652068 | inhibition, % at 3 µM | shares compounds with rCAG binder | 4,300 tested, 94% active | d(CAG) DNA oligo TO-PRO-1 dye displacement, fluorescence;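 active = inhibition above its plate's cutoff, the mean test-well inhibition plus 3 SD, cut at about 4.8% in these data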;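 also: 0% = DNA dye mix with DMSO and 100% = 100 µM mitoxantrone; hits displace the dye from DNA and so lower well fluorescence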
* marks the source's active call; other numbers are inactive results; x = no result shown. Sampled rows, rich in hits. Any-hit rate of the full collection: about 3.5%.

SMILES | HTRA1 inh | ABHD4 inh | rCAG binder | SIAE inh | PRMT1 inh | TCR CD3 inh | rCAG binder conf | DNA CAG counter
CS(=O)(=O)c1ccccc1C(=O)Nc1ccc(-c2nc3ccccc3[nH]2)cc1 | -5 | -4 | 3 | 1 | -2 | 0 | x | x
COc1cccc(-c2nc(SCC(=O)Nc3nc(-c4ccccc4)c(C)s3)[nH]c(=O)c2C#N)c1 | -59 | -52 | 70* | -54 | 1 | 5 | 92* | 76*
O=C(Nc1ccc(F)cc1)Nc1nnc(Cc2ccccc2F)s1 | -5 | -11 | 45* | 2 | 0 | -2 | 18 | 16*
O=C(CC1S/C(=N/N=C/c2c[nH]c3ccc(OCc4ccccc4)cc23)NC1=O)Nc1ccccc1 (stereo unspecified) | 9 | -9 | 40* | 8 | 0 | 2 | 50* | 27*
N#CCN1CCN(CC(=O)c2ccc(Br)cc2)CC1 | 7 | -4 | 1 | -1 | 4 | -9 | x | x
COCC(=O)N1[C@H](CO)[C@@H](c2ccc(-c3cccnc3)cc2)[C@H]1CN(C)S(=O)(=O)c1ccccc1[N+](=O)[O-] | x | 6 | 7 | 0 | 0 | x | x | x
Cc1c(Cc2ccccc2)c(=O)oc2c(C)c(OC(C)C(=O)N[C@@H](Cc3ccccc3)C(=O)O)ccc12 (stereo partly specified) | -56 | -9 | 48* | -4 | 14 | 2 | 61* | 23*
O=C1c2ccccc2S(=O)(=O)c2cc(N3CCN(C(=O)c4ccccc4)CC3)ccc21 | x | -1 | -3 | -2 | 0 | -1 | x | x
CC1(C(=O)NS(=O)(=O)c2ccccc2)CCN1C(=O)c1ccccc1CCc1ccccc1 (stereo unspecified) | x | 2 | 40* | 2 | 2 | -9 | 33 | 6.5*
CC(=O)Oc1ccc(C(=O)Nc2cccc(C(=O)Nc3ccccc3C(=O)O)c2)cc1 | 28 | -15 | 50* | -18 | 7 | -9 | 44* | 12*
NC(c1ccccc1)c1csc(NC(=O)Nc2ccc(OC(F)(F)F)cc2)n1 (stereo unspecified) | x | -21 | 41* | -18 | 3 | -3 | 35* | 13*
CCOC(=O)[C@]12CCCC=C1N(Cc1ccc(OC)cc1)C(=O)[C@@H]2CC(=O)NCCC(C)C | x | -5 | 1 | 3 | -1 | x | x | x
CC(=O)OC12CCCN(C1)/C(=C/c1ccc(Cl)cc1)C2 (stereo unspecified) | x | 0 | 1 | 1 | 4 | x | x | x
O=C(NNS(=O)(=O)c1ccccc1)C1CCN(S(=O)(=O)c2ccccc2)CC1 | 2 | 3 | 3 | -1 | 1 | -3 | x | x
COCCCN1C(=O)[C@H](CC(=O)NCCCCc2ccccc2)[C@]2(C(=O)OC)CCCCC=C12 | x | -4 | -1 | 1 | 0 | x | x | x
CCN(CC)S(=O)(=O)c1ccc(C(=O)Nc2nnc(NC(=S)Nc3ccccc3)s2)cc1 | -19 | -23 | 61* | -65 | 2 | -17 | 64* | 33*
CC(C)CN1C(=O)[C@@]2(CC(=O)N(C)C2c2ccccc2)c2cc(-n3cc(CN(C)C)nn3)ccc21 (stereo partly specified) | x | -4 | 3 | 6 | 1 | x | x | x
Nc1[nH]n2c(=O)c3c(nc2c1N=Nc1ccccc1)CCCC3 | 13 | 21 | 35* | -2 | 1 | 7 | 8 | 3
O=C(Nc1ccc(Br)cc1)O[C@@H]1CC[C@@]23CCCN2C(=O)CCC[C@H]3C1 | x | -2 | x | -2 | -1 | x | x | x
COc1ccc(-c2nnc(NC(=O)c3ccc(S(=O)(=O)N4COCC4(C)C)cc3)o2)cc1 | 2 | -16 | 46* | 1 | 5 | 7 | 54* | 15*
COc1ccc(C(=O)NNC(=O)c2ccc3ccccc3c2)cc1 | 0 | -3 | 1 | -4 | 0 | 5 | x | x
CC(C)CCNC(=O)C1COC(O)(C(Cc2ccccc2)NC(=O)[C@@H](NC(=O)OCc2ccccc2)C(C)C)CN1 (stereo partly specified) | x | 0 | x | -2 | -4 | x | x | x
COC(=O)[C@]12C[C@H](CC(=O)NCC3CCCCC3)C(=O)N(Cc3ccco3)C1=C[C@H](C1CCCC1)O[C@@H]2C | x | -3 | 3 | -2 | 6 | x | x | x
COC(=O)[C@]12C[C@H](CC(=O)NCCC(C)C)C(=O)N(Cc3ccc4c(c3)OCO4)C1=C[C@H](C(C)C)O[C@@H]2C1CC1 | x | -3 | 1 | 4 | -2 | x | x | x
CSc1nsc2nc(=O)c(/C=C3\C(C)=Nc4ccccc43)c(N)n12 | -18 | -39 | 42* | -25 | 15 | -3 | 25 | 4.7*
SMILES | HTRA1 inh | ABHD4 inh | rCAG binder | SIAE inh | PRMT1 inh | TCR CD3 inh | rCAG binder conf | DNA CAG counter
CCc1nnc(NS(=O)(=O)c2ccc(NC(=O)c3ccc(Br)cc3)cc2)s1 | -12 | -15 | 60* | -8 | -1 | 7 | 53* | 13*
O=C(Nc1ccc2ccccc2c1)NC1CCCCN(Cc2ccc(Cl)cc2)C1=O (stereo unspecified) | x | 0 | 7 | 1 | -1 | x | x | x
Fc1cccc(Cc2c(-c3cccc(Br)c3)nc3ccc(Cl)cn23)c1 | x | -62 | 46* | -10 | 10 | -5 | 25 | 5.9*
COc1ccc(C(=O)NCCN2C(=O)C3C4C=CC(C4)C3C2=O)cc1OC (stereo unspecified) | x | 0 | -1 | -7 | -1 | x | x | x
CCOc1ccc(-n2c(SCC(=O)Nc3ccc(S(=O)(=O)Nc4cc(C)nc(C)n4)cc3)nnc2-c2ccc(OC)cc2)cc1 | x | -20 | 41* | -9 | 6 | x | 44* | 15*
Cc1cc2ccccc2n1CCNC(=O)Cc1ccccc1 | 35 | 9 | 8 | 4 | 5 | 6 | x | x
Cc1ccc2nc(-c3ccc(NS(=O)(=O)c4ccc(F)cc4)cc3)sc2c1 | -83 | -92 | 48* | -97 | 1 | -1 | 60* | 24*
C(=N/N1CCN(c2ccccc2)CC1)/c1ccco1 | x | 3 | 1 | 3 | 2 | x | x | x
Cc1ccc(C(=O)Nc2ccc(C(=O)N/N=C/c3c[nH]c4ccccc34)cc2)cc1 | -11 | 0 | 12 | -21 | -3 | -5 | x | x
CC(C)CNC(=O)OCc1cn(Cc2ccccc2C(F)(F)F)nn1 | x | -2 | 3 | 0 | 2 | x | x | x
CCOc1ccc(-n2c(SCC(=O)Nc3ccc(S(=O)(=O)Nc4cc(C)nc(C)n4)cc3)nnc2-c2ccc(C)cc2)cc1 | x | -29 | 52* | -11 | -2 | x | 58* | 18*
O=C(O)c1ccc2nc(-c3ccccc3)c(-c3ccccc3)nc2c1 | 3 | -15 | 7 | -7 | 0 | 4 | x | x
O=C(O)c1ccc(NC(=O)c2cn(-c3ccccc3)nc2-c2cccc(Cl)c2)cc1 | -77 | -61 | 36* | -25 | -5 | 5 | 55* | 19*
C=CCNC(=O)CN(C(=O)c1csc2ccc(Cl)cc12)c1cccc(Br)c1 | x | 3 | 3 | 0 | -4 | x | x | x
C[C@H]1[C@H](c2ccccc2)Oc2cccc(NCCc3ccccc3)c2S(=O)(=O)N1Cc1ccc(F)cc1 | x | -2 | 5 | -1 | -3 | -1 | x | x

Screening results: PubChem, The Scripps Research Institute Molecular Screening Center
